Assay results pooled from the literature.

`O=C1NC2(CCC2)C(=O)N1c1ccc(F)c(C(F)(F)F)c1` gave a microsomal CLint of 11 µL/min/mg (metabolic stability; human, liver microsomes).
For `CC(C)CC(=O)OC[C@H]1O[C@@](C#N)(c2ccc3c(N)ncnn23)[C@H](O)[C@@H]1O`, the CC50 was greater than 100 µM (HEp-2; cell growth or viability, CCK-8; 5 days).
`Cc1[nH]c(C)c(S(=O)(=O)Nc2ccc(S(=O)(=O)F)c(Cl)c2)c1C(=O)N1CCC(F)(F)C1` has a microsomal CLint of 31.7 µL/min/mg (metabolic stability; human, liver microsomes).
For `CC1(CC(F)(F)F)NC(=O)N(c2ccc(F)c(C(F)(F)F)c2)C1=O` (centres unmarked), the microsomal CLint was less than 7 µL/min/mg (metabolic stability; human, liver microsomes).
`CC/C(=C(\c1ccccc1)c1ccc(OCCN(C)C)cc1)c1ccccc1` gave an IC50 of 18.2 µM (MCF7; cell growth or viability, resazurin; 72 h).
The logD of `CC(C)CCC(=O)N[C@H]1[C@H]([C@H](O)[C@H](O)CO)OC(C(=O)O)=C[C@@H]1O` is reported as -0.88 (shake flask; aqueous buffer; 2 h, pH 7.4).
With `CC(C)(C)[C@H](NC(=O)C(F)(F)F)C(=O)N1C[C@H]2[C@@H]([C@H]1C(=O)N[C@H](C#N)C[C@@H]1CCNC1=O)C2(C)C` the CC50 was greater than 100 µM (Calu-3; cell growth or viability).
`CC(C)Cc1cn([C@H]2[C@H]([C@H](O)[C@H](O)CO)OC(C(=O)O)=C[C@@H]2O)nn1` has a logD of -0.54 (shake flask; aqueous buffer; 2 h, pH 7.4).
`N#C[C@@]1(n2ccc(N)nc2=O)O[C@H](CO)[C@@H](O)[C@H]1O` has a CC50 of greater than 100 µM (Calu-3; cell growth or viability).
For `Cc1[nH]c(C)c(S(=O)(=O)Nc2ccc(S(F)(F)(F)(F)F)c(Cl)c2)c1C(=O)N1CCC(F)(F)C1`, the microsomal CLint was 20.5 µL/min/mg (metabolic stability; rat, liver microsomes).
`COc1ccc(NC(=O)N2CCCCN3[C@H](CN(C)C)[C@H](c4ccc(C#Cc5ccccc5)cc4)[C@@H]3C2)cc1` gave a CC50 of 2.87 µM (THP-1; cell growth or viability, ATP luminescence; 72 h).
